Source: ChEMBL document CHEMBL5303300, “EUbOPEN Chemogenomics Library - Multiplex” (2023)
“And” between values parts separate entries of the source, which are not always exact repeats. Equal entries are not always repeated. *1 amine or outer side, *2 acyl side, *3 side chain or, on linkers, in order; H or OH if unused. Where a SMILES comes first, the peptide text is derived from it. Bridges are numbered along the chain shown (N, C = ends). Roman numbers before positions name the chains, in order. [ ]: non-standard residue; d: D form. Hexamethylenediamine = C(CCCN[*:2])CCN[*:1]; Dip = N[C@H](C(=O)O)C(c1ccccc1)c1ccccc1; Chg = N[C@H](C(=O)O)C1CCCCC1; NMeA = CN[C@@H](C)C(=O)O

System: HEK-293T
Assay: Multiplex assay against HEK293T
Assay type: toxicity, cell-based
Conditions: human, number of replicates 2
Procedure, shortened: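 At seeding, live cells were stained with Hoechst33342, BioTracker Green Microtubule Cytoskeleton Dye, MitoTracker Red and Annexin V Alexa Fluor 680. After compound addition they were imaged on a CQ1 microscope at 37°C and 5% CO2, and CellPathfinder machine-learning gating sorted them into Hoechst high-intensity objects or normal cells, with normal cells further split into healthy, pyknosed or fragmented nuclei and pyknosed cells into mitotic or apoptotic. Tubulin, mitochondrial-mass and membrane-permeability phenotypes are given as per cents of cells with healthy nuclei.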

[1] = 12 h, 1 µM, compound concentration 1 uM
[2] = 12 h, 10 µM, compound concentration 10 uM
[3] = 24 h, 1 µM, compound concentration 1 uM
[4] = 24 h, 10 µM, compound concentration 10 uM
[5] = 48 h, 1 µM, compound concentration 1 uM
[6] = 48 h, 10 µM, compound concentration 10 uM

In the case of COc1ccncc1C(=O)NC(=O)Nc1ccc(-c2ccccc2)c(C(F)(F)F)c1, the “Population Apoptotic (%)” value [1] is reported as 56% and 45%, the “Population Fragmented Nuclei (%)” value [1] is reported as 2% and 4% and the “Population Healthy Nuclei (%)” value [1] is reported as 87% and 84%. The “Population Hoechst High Intensity Objects (%)” value [1] was 7% and 8%, the “Population Membrane Permeable-Phenotype (%)” value [1] was 2% and 3% and the “Population Mitochondria Different-Phenotype (%)” value [1] was 23% and 12%. For the same compound, the “Population Mitotic Cells (%)” value [1] was 43% and 54%, the “Population Normal (%)” value [1] was 93% and 91% and the “Population Pyknosed Nuclei (%)” value [1] was 10% and 11%. For the same compound, the “Population Tubulin-Different-Phenotype (%)” value [1] was 55% and 46%, the “Total Cell Count” value [1] was 543 and 715 and the “Population Apoptotic (%)” value [2] was 49% and 44%. The “Population Fragmented Nuclei (%)” value [2] was 3% and 4%, the “Population Healthy Nuclei (%)” value [2] was 81% and 84% and the “Population Hoechst High Intensity Objects (%)” value [2] was 7%. The “Population Membrane Permeable-Phenotype (%)” value [2] was 2%, the “Population Mitochondria Different-Phenotype (%)” value [2] was 28% and 21% and the “Population Mitotic Cells (%)” value [2] was 50% and 55%. For the same compound, the “Population Normal (%)” value [2] was 92%, the “Population Pyknosed Nuclei (%)” value [2] was 14% and 11% and the “Population Tubulin-Different-Phenotype (%)” value [2] was 66% and 52%. For the same compound, the “Total Cell Count” value [2] was 484 and 596, the “Population Apoptotic (%)” value [3] was 43% and 39% and the “Population Fragmented Nuclei (%)” value [3] was 3% and 5%. The “Population Healthy Nuclei (%)” value [3] was 88% and 86%, the “Population Hoechst High Intensity Objects (%)” value [3] was 6% and 9% and the “Population Membrane Permeable-Phenotype (%)” value [3] was 2%. The “Population Mitochondria Different-Phenotype (%)” value [3] was 4% and 6%, the “Population Mitotic Cells (%)” value [3] was 56% and 60% and the “Population Normal (%)” value [3] was 93% and 90%. The “Population Pyknosed Nuclei (%)” value [3] was 7%, the “Population Tubulin-Different-Phenotype (%)” value [3] was 33% and 30% and the “Total Cell Count” value [3] was 828 and 1052. For the same compound, the “Population Apoptotic (%)” value [4] was 61% and 41%, the “Population Fragmented Nuclei (%)” value [4] was 8% and 6% and the “Population Healthy Nuclei (%)” value [4] was 82% and 85%. The “Population Hoechst High Intensity Objects (%)” value [4] was 9% and 8%, the “Population Membrane Permeable-Phenotype (%)” value [4] was 2% and the “Population Mitochondria Different-Phenotype (%)” value [4] was 11% and 7%. For the same compound, the “Population Mitotic Cells (%)” value [4] was 38% and 58%, the “Population Normal (%)” value [4] was 90% and 91% and the “Population Pyknosed Nuclei (%)” value [4] was 9% and 8%. The “Population Tubulin-Different-Phenotype (%)” value [4] was 38% and 32%, the “Total Cell Count” value [4] was 722 and 835 and the “Population Apoptotic (%)” value [5] was 8% and 9%. For the same compound, the “Population Fragmented Nuclei (%)” value [5] was 11%, the “Population Healthy Nuclei (%)” value [5] was 85% and the “Population Hoechst High Intensity Objects (%)” value [5] was 9%. The “Population Membrane Permeable-Phenotype (%)” value [5] was 5% and 4%, the “Population Mitochondria Different-Phenotype (%)” value [5] was 0% and the “Population Mitotic Cells (%)” value [5] was 91% and 90%. The “Population Normal (%)” value [5] was 90%, the “Population Pyknosed Nuclei (%)” value [5] was 3% and the “Population Tubulin-Different-Phenotype (%)” value [5] was 14% and 12%. The “Total Cell Count” value [5] was 2070 and 2556, the “Population Apoptotic (%)” value [6] was 26% and 21% and the “Population Fragmented Nuclei (%)” value [6] was 11% and 12%. The “Population Healthy Nuclei (%)” value [6] was 84%, the “Population Hoechst High Intensity Objects (%)” value [6] was 7% and 8% and the “Population Membrane Permeable-Phenotype (%)” value [6] was 4% and 6%. For the same compound, the “Population Mitochondria Different-Phenotype (%)” value [6] was 1%, the “Population Mitotic Cells (%)” value [6] was 73% and 78% and the “Population Normal (%)” value [6] was 92% and 91%. For the same compound, the “Population Pyknosed Nuclei (%)” value [6] was 4% and 3%, the “Population Tubulin-Different-Phenotype (%)” value [6] was 23% and 19% and the “Total Cell Count” value [6] was 1542 and 1838.
CCOC(=O)Nc1cc(-c2ccc(C)c(NS(C)(=O)=O)c2)nn2c(C)nnc12 was tested, and the “Population Apoptotic (%)” value [2] was 36% and 38% and 52% and 40%, the “Population Fragmented Nuclei (%)” value [2] was 2% and 3% and the “Population Healthy Nuclei (%)” value [2] was 78% and 74% and 75% and 79%. The “Population Hoechst High Intensity Objects (%)” value [2] was 4% and 3%, the “Population Membrane Permeable-Phenotype (%)” value [2] was 5% and 11% and 2% and the “Population Mitochondria Different-Phenotype (%)” value [2] was 15% and 28% and 21% and 20%. The “Population Mitotic Cells (%)” value [2] was 63% and 61% and 47% and 59%, the “Population Normal (%)” value [2] was 95% and 96% and the “Population Pyknosed Nuclei (%)” value [2] was 19% and 22% and 21% and 17%. The “Population Tubulin-Different-Phenotype (%)” value [2] was 56% and 71% and 58% and 55%, the “Total Cell Count” value [2] was 892 and 664 and 646 and 672 and the “Population Apoptotic (%)” value [4] was 40% and 25% and 30% and 24%. The “Population Fragmented Nuclei (%)” value [4] was 3% and 4% and 2%, the “Population Healthy Nuclei (%)” value [4] was 82% and 86% and 84% and 85% and the “Population Hoechst High Intensity Objects (%)” value [4] was 5% and 4%. The “Population Membrane Permeable-Phenotype (%)” value [4] was 3% and 0% and 1%, the “Population Mitotic Cells (%)” value [4] was 59% and 75% and 69% and the “Population Normal (%)” value [4] was 94% and 95%. The “Population Pyknosed Nuclei (%)” value [4] was 13% and 9% and 12% and 10%, the “Population Tubulin-Different-Phenotype (%)” value [4] was 32% [middle of 4 runs] and the “Total Cell Count” value [4] was 755 and 1187 and 821 and 806. For the same compound, the “Population Apoptotic (%)” value [6] was 25% and 42% and 30% and 29%, the “Population Fragmented Nuclei (%)” value [6] was 9% and 5% and 7% and 6% and the “Population Healthy Nuclei (%)” value [6] was 83% and 79% and 80% and 82%. The “Population Hoechst High Intensity Objects (%)” value [6] was 5% and 9%, the “Population Membrane Permeable-Phenotype (%)” value [6] was 0% and 1% and the “Population Mitotic Cells (%)” value [6] was 75% and 57% and 69% and 70%. The “Population Normal (%)” value [6] was 94% and 90%, the “Population Pyknosed Nuclei (%)” value [6] was 7% and 15% and 11% and the “Total Cell Count” value [6] was 1217 and 690 and 964 and 833.
For CN[C@@H](C)C(=O)N[C@H](C(=O)N1CCC[C@H]1C(=O)N[C@H](C(=O)NCCCCCCNC(=O)[C@@H](NC(=O)[C@@H]1CCCN1C(=O)[C@@H](NC(=O)[C@H](C)NC)C1CCCCC1)C(c1ccccc1)c1ccccc1)C(c1ccccc1)c1ccccc1)C1CCCCC1 (I: H-[NMeA][Chg]P[Dip] / II: H-[NMeA][Chg]P[Dip]; linker I:C-II:C via Hexamethylenediamine), the “Population Apoptotic (%)” value [1] was 45% and 56%, the “Population Fragmented Nuclei (%)” value [1] was 3% and 1% and the “Population Healthy Nuclei (%)” value [1] was 85%. For the same compound, the “Population Hoechst High Intensity Objects (%)” value [1] was 7% and 5%, the “Population Membrane Permeable-Phenotype (%)” value [1] was 2% and the “Population Mitochondria Different-Phenotype (%)” value [1] was 27% and 23%. The “Population Mitotic Cells (%)” value [1] was 54% and 43%, the “Population Normal (%)” value [1] was 92% and 94% and the “Population Pyknosed Nuclei (%)” value [1] was 10% and 13%. For the same compound, the “Population Tubulin-Different-Phenotype (%)” value [1] was 59% and 58%, the “Total Cell Count” value [1] was 599 and 505 and the “Population Apoptotic (%)” value [2] was 83% and 76%. The “Population Fragmented Nuclei (%)” value [2] was 4% and 2%, the “Population Healthy Nuclei (%)” value [2] was 75% and 79% and the “Population Hoechst High Intensity Objects (%)” value [2] was 12% and 5%. The “Population Membrane Permeable-Phenotype (%)” value [2] was 3% and 0%, the “Population Mitochondria Different-Phenotype (%)” value [2] was 76% and the “Population Mitotic Cells (%)” value [2] was 16% and 23%. For the same compound, the “Population Normal (%)” value [2] was 87% and 94%, the “Population Pyknosed Nuclei (%)” value [2] was 20% and 17% and the “Population Tubulin-Different-Phenotype (%)” value [2] was 96% and 98%. The “Total Cell Count” value [2] was 501 and 525, the “Population Apoptotic (%)” value [3] was 43% and 54% and the “Population Fragmented Nuclei (%)” value [3] was 5% and 3%. The “Population Healthy Nuclei (%)” value [3] was 87%, the “Population Hoechst High Intensity Objects (%)” value [3] was 6% and 7% and the “Population Membrane Permeable-Phenotype (%)” value [3] was 2% and 1%. The “Population Mitochondria Different-Phenotype (%)” value [3] was 16% and 20%, the “Population Mitotic Cells (%)” value [3] was 56% and 45% and the “Population Normal (%)” value [3] was 93%. The “Population Pyknosed Nuclei (%)” value [3] was 7% and 8%, the “Population Tubulin-Different-Phenotype (%)” value [3] was 40% and 44% and the “Total Cell Count” value [3] was 944 and 671. For the same compound, the “Population Apoptotic (%)” value [4] was 79% and 67%, the “Population Fragmented Nuclei (%)” value [4] was 7% and 4% and the “Population Healthy Nuclei (%)” value [4] was 66% and 80%. For the same compound, the “Population Hoechst High Intensity Objects (%)” value [4] was 12% and 7%, the “Population Membrane Permeable-Phenotype (%)” value [4] was 1% and 0% and the “Population Mitochondria Different-Phenotype (%)” value [4] was 85% and 82%. The “Population Mitotic Cells (%)” value [4] was 20% and 32%, the “Population Normal (%)” value [4] was 87% and 92% and the “Population Pyknosed Nuclei (%)” value [4] was 26% and 15%. The “Population Tubulin-Different-Phenotype (%)” value [4] was 92% and 95%, the “Total Cell Count” value [4] was 463 and 559 and the “Population Apoptotic (%)” value [5] was 19% and 25%. The “Population Fragmented Nuclei (%)” value [5] was 9% and 7%, the “Population Healthy Nuclei (%)” value [5] was 86% and 87% and the “Population Hoechst High Intensity Objects (%)” value [5] was 6% and 8%. For the same compound, the “Population Membrane Permeable-Phenotype (%)” value [5] was 3% and 0%, the “Population Mitochondria Different-Phenotype (%)” value [5] was 2% and 5% and the “Population Mitotic Cells (%)” value [5] was 80% and 74%. The “Population Normal (%)” value [5] was 93% and 91%, the “Population Pyknosed Nuclei (%)” value [5] was 3% and 5% and the “Population Tubulin-Different-Phenotype (%)” value [5] was 18% and 25%. The “Total Cell Count” value [5] was 2232 and 1305, the “Population Apoptotic (%)” value [6] was 80% and 75% and the “Population Fragmented Nuclei (%)” value [6] was 9% and 7%. The “Population Healthy Nuclei (%)” value [6] was 72% and 74%, the “Population Hoechst High Intensity Objects (%)” value [6] was 9% and 10% and the “Population Membrane Permeable-Phenotype (%)” value [6] was 4% and 2%. The “Population Mitochondria Different-Phenotype (%)” value [6] was 53% and 56%, the “Population Mitotic Cells (%)” value [6] was 19% and 24% and the “Population Normal (%)” value [6] was 90% and 89%. The “Population Pyknosed Nuclei (%)” value [6] was 18% and 17%, the “Population Tubulin-Different-Phenotype (%)” value [6] was 82% and 84% and the “Total Cell Count” value [6] was 653 and 709.
